What was measured:
MS2 coat protein [1] = assay: apparent Kd, MS2 coat protein; higher = weaker binding; RNA-MaP array; theophylline 2 mM where present
How it was run: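 Stalled E. coli RNA polymerase transcribed the designs on Illumina sequencing-chip clusters. SNAP-549-labelled MS2 coat protein was titrated from 0.7 or 1.5 nM, doubling to 3 µM, without and then with constant ligand, in 100 mM Tris-HCl pH 7.5, 80 mM KCl, 4 mM MgCl2, BSA, DTT, yeast tRNA and Tween-20. Per-cluster binding curves were fitted to green signal normalised to red-channel RNA signal and control-cluster median Fmax. The apparent Kd is the median of the filtered fits.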

MS2 coat protein [2] = assay: apparent Kd, MS2 coat protein; higher = weaker binding; RNA-MaP array
How it was run: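 With or without input ligand, designed RNAs transcribed on an Illumina sequencing chip from sequenced DNA templates were incubated at room temperature with fluorescently labeled MS2 coat protein at 1.5 nM to 3 μM. The buffer was Tris-HCl pH 7.5 with KCl, MgCl2, BSA, DTT, tRNA and Tween20, and incubation ran 0.8–1.5 h at the lowest and 10–20 min at the highest concentrations. Apparent Kd is reported as the median of fits to binding curves from individual clusters. Designs measured on fewer than 10 clusters are not included.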

[3] = designed as: OFF switch for theophylline, no ligand
[4] = ligand present: theophylline, designed as: OFF switch for theophylline
[5] = designed as: ON switch for theophylline, no ligand
[6] = ligand present: theophylline, designed as: ON switch for theophylline
[7] = designed as: OFF switch for flavin mononucleotide, no ligand
[8] = ligand present: flavin mononucleotide, designed as: OFF switch for flavin mononucleotide
[9] = designed as: ON switch for flavin mononucleotide, no ligand
[10] = ligand present: flavin mononucleotide, designed as: ON switch for flavin mononucleotide

Sequence	apparent Kd (MS2 coat protein [2]; [7])	apparent Kd (MS2 coat protein [2]; [8])	other results
UUGGUACGACAGCUCAUAUAAGCAUGUGAUACCAGACUGGAAACAGUCCCUUGGCAGCACUUUACAUGAGGAUCACCCAUGUCGG			apparent Kd (MS2 coat protein [1]; [3]): 221 nM; apparent Kd (MS2 coat protein [1]; [4]): 191 nM
UGUAACAUGAGGAUCACCCAUGUGAGUGAUACCAGAUUAGUAGUAGUCCCUUGGCAGCACAUUGGGCGAGUGUAUAGUCUAUGCG			apparent Kd (MS2 coat protein [1]; [5]): 171 nM; apparent Kd (MS2 coat protein [1]; [6]): 118 nM
GGUCUGAAAACCGAUCAAAGAUCGGAAGAUACCAGAGGGUGAUCCCUCCCUUGGCAGCUUCACAUGAGGAUCACCCAUGUAGACC			apparent Kd (MS2 coat protein [1]; [5]): 192 nM; apparent Kd (MS2 coat protein [1]; [6]): 151 nM
UCUGGGUCCGCAAGGACCUGGAGUUGCGAUACCAGCACGGUAACGUGCCCUUGGCAGCGCACAUGAGGAUCACCCAUGUGGUGUU			apparent Kd (MS2 coat protein [1]; [3]): 261 nM; apparent Kd (MS2 coat protein [1]; [4]): 436 nM
GAGCUGAUGUAGAGCGAAUAUUCGAGAGAUACCAGUACAGAAAUGUACCCUUGGCAGCUCAACUUUACAUGAGGAUCACCCAUGU			apparent Kd (MS2 coat protein [1]; [3]): 13.7 nM; apparent Kd (MS2 coat protein [1]; [4]): 25 nM
AUCUCGUUCAAUAUACCGCCUUGACUAGAUACCAGCAUGGACCCAUGCCCUUGGCAGCUGGACAUGAGGAUCACCCAUGUUUCAG			apparent Kd (MS2 coat protein [1]; [5]): 12.4 nM; apparent Kd (MS2 coat protein [1]; [6]): 14.6 nM
UCGACAUGAGGAUCACCCAUGUGCCUCGGAUGUCGUUAGAGUGAGGAUAUGUCACACCAAAACGUACAGAAGGCACUUAUUAGA	296 nM	267 nM	
CCAAUGCAAGGAUAUACAAAAGACUCACUAAAUAGAACAAAACAUGAGGAUCACCCAUGUAGAAGGUGCUGAAC	12.3 nM	13.6 nM	
UAUAGUUAAAAGGAUAUCGAAAACAAGCGUAAACGAGAAGGUUUAACAUGAGGAUCACCCAUGUAAGGAGAUGG	58.4 nM	139 nM	
CACAUGUCAGGAUAUAGCGAUACAGUUCGACCACUUACUGCCUAGAAGGGACAUGAGGAUCACCCAUGUAAAAG	26.1 nM	61.2 nM	
AUAUUCGUUCAGGAUAUGUUAAGCUCACGCCUAACAGAAGGGAAUACAUGAGGAUCACCCAUGUGGUGAUGGGA	498 nM	426 nM	
ACGAAUGGUUCAACAUGAGGAUCACCCAUGUGAUCUUCCAUUCAGGAUAUGUGUAGUAGAUCUCAACAGAAGGGAAUAAAAUAG	35.8 nM	38.7 nM	
CGUGGGUGUGAGCCACAUGAGGAUCACCCAUGUCACAACGUGAGAAGGAACAGGCCCUGUGUCGGUUAGGAUAUCAAACCCUUA	142 nM	27.3 nM	
UGGCCGUAGAAGAAGGAGGACACCGUUUUGUCACGGACAUGAGGAUCACCCAUGUAGAUAAUUGCCUAGGAUAUUCGCUCAUUU			apparent Kd (MS2 coat protein [2]; [9]): 15.9 nM; apparent Kd (MS2 coat protein [2]; [10]): 7.52 nM
UGUCGAUGAUCCAAGGAUAUAUGGAUGCUGACAUGAGGAUCACCCAUGUCCCGAGAAAUCAUUAAAUAGAAGGUGGGCUAUGGCAA			apparent Kd (MS2 coat protein [2]; [9]): 45.9 nM; apparent Kd (MS2 coat protein [2]; [10]): 21.2 nM
GACAACCACAUGAGGAUCACCCAUGUUUACAUACACAAGGGAAGAAGGGAACCUAAAGGAUCAAAUCAGGAUAUUCGUAUUGUA			apparent Kd (MS2 coat protein [2]; [9]): 27 nM; apparent Kd (MS2 coat protein [2]; [10]): 19.5 nM
GAAAACGAUCCCAAUACAUGAGGAUCACCCAUGUGGUGCAGUCAGGAUAUCACUACACCAAAACUUGAGAAGGGACACAUCGCC	347 nM	318 nM	
UACAUGAGGAUCACCCAUGUCAAUUGUAGAUCGCUCAACGGCAGAAGGCGCAACCCGAUCGGGAGCGAGGAUAUGCCUCGUUAA	26.5 nM	27.1 nM	
GAUACUACAUAGAAGGUACCGAUGAGCAAUUAACAAUGUGCGGCAACAUGAGGAUCACCCAUGUGUAAGGAUAUAUGCAGAACA	20.9 nM	15.5 nM	
AUGUAGUGCGAGAAGGACUCCCUCUUACACAUGAGGAUCACCCAUGUGCCCUCAAGCUAGACCGAGUAGGAUAUCGACCGCGCC	60 nM	43.6 nM	
AAGCUUCAACUUCAUUCACAUGAGGAUCACCCAUGUGAUCCGAGAAGGUUUCACUAGAAUUCUGAAAAGGAUAUCGAUCACAAU	16.2 nM	19.7 nM	
CAUGCUAACAUGAGGAUCACCCAUGUUCCGGCGUAAACUGCACAGGAUAUCGAGAAUUUACAAGCCGAGAAGGGUGCGUAGCAU			apparent Kd (MS2 coat protein [2]; [9]): 195 nM; apparent Kd (MS2 coat protein [2]; [10]): 71.7 nM
CUGAAGUAAGGAUAUAUAUACCAUAGACCAUUAAAGACAUUAUAGAAGGUACAUGAGGAUCACCCAUGUGGGAA	29.9 nM	26.4 nM	
AUAAAAGACAUGAGGAUCACCCAUGUAGCUCCUCGGUCUUCGAGAAGGUUCUUGCCCAGAGCGUGAAAGGAUAUCGCAUAUAUC	353 nM	448 nM	
GCUCUAAGGGAGAAGGUCAUGUCGCAUCUUAGCGUUCACAUGAGGAUCACCCAUGUUAACUGUGUGAAGGAUAUCCUAGGCUGU			apparent Kd (MS2 coat protein [2]; [9]): 358 nM; apparent Kd (MS2 coat protein [2]; [10]): 125 nM

Reference: the EternaBench riboswitch data
